From ChEMBL document CHEMBL2346629, “Discovery and characterization of novel allosteric FAK inhibitors” (Eur J Med Chem, 2013)

Tests used:
[1] = biological target: Ribosomal protein S6 kinase beta-1 (Homo sapiens) (UniProt P23443); test: Inhibition of P70S6K (unknown origin) using [gamma-33P]ATP assessed as residual activity at 3 uM
[2] = biological target: Mitogen-activated protein kinase kinase kinase 14 (Homo sapiens) (UniProt Q99558); test: Inhibition of NIK (unknown origin) using [gamma-33P]ATP assessed as residual activity at 3 uM
[3] = biological target: Ribosomal protein S6 kinase alpha-5 (Homo sapiens) (UniProt O75582); test: Inhibition of MSK1 (unknown origin) using [gamma-33P]ATP assessed as residual activity at 3 uM
[4] = biological target: Dual specificity mitogen-activated protein kinase kinase 2 (Homo sapiens) (UniProt P36507); test: Inhibition of MEK2 (unknown origin) using [gamma-33P]ATP assessed as residual activity at 3 uM
Outline: (§1)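 Contract radiometric panel screen of 288 kinases (261 wild-type, 27 mutant). Inhibition was read by [gamma-33P]ATP radioactivity incorporation.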

[5] = biological target: Serine/threonine-protein kinase MARK2 (Homo sapiens) (UniProt Q7KZI7); test: Inhibition of MARK2 (unknown origin) using [gamma-33P]ATP assessed as residual activity at 3 uM; outline: as §1
[6] = biological target: CDK9/Cyclin K (Homo sapiens) (UniProt P50750+O75909); test: Inhibition of CDK9/cyclin K (unknown origin) using [gamma-33P]ATP assessed as residual activity at 3 uM; assay type: protein-complex assay
Outline: (§2)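 Radiometric profiling across 288 kinases (261 wild-type, 27 mutant), run as an outsourced service. Inhibition read out as [gamma-33P]ATP incorporation into substrate.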

[7] = biological target: CDK6/cyclin D3 (Homo sapiens) (UniProt P30281+Q00534); test: Inhibition of CDK6/cyclin D3 (unknown origin) using [gamma-33P]ATP assessed as residual activity at 3 uM; assay type: protein-complex assay; outline: as §2
[8] = biological target: CDK6/cyclin D1 (Homo sapiens) (UniProt P24385+Q00534); test: Inhibition of CDK6/cyclin D1 (unknown origin) using [gamma-33P]ATP assessed as residual activity at 3 uM; assay type: protein-complex assay; outline: as §2
[9] = biological target: Calcium/calmodulin-dependent protein kinase type IV (Homo sapiens) (UniProt Q16566); test: Inhibition of CAMK4 (unknown origin) using [gamma-33P]ATP assessed as residual activity at 3 uM; outline: as §2
[10] = biological target: Tyrosine-protein kinase BTK (Homo sapiens) (UniProt Q06187); test: Inhibition of BTK (unknown origin) using [gamma-33P]ATP assessed as residual activity at 3 uM; outline: as §2
[11] = test system: MAP kinase-interacting serine/threonine-protein kinase 1 (Homo sapiens), Q9BUB5 [T385D]; test: Inhibition of MNK1 T385D mutant (unknown origin) using [gamma-33P]ATP assessed as residual activity at 3 uM; outline: as §1
[12] = biological target: MAP kinase-activated protein kinase 5 (Homo sapiens) (UniProt Q8IW41); test: Inhibition of MAPKAPK5 (unknown origin) using [gamma-33P]ATP assessed as residual activity at 3 uM
Outline: (§3)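 Radiometric kinase profiling service covering 288 kinases (261 wild-type, 27 mutant). Inhibition was read as incorporation from [γ-³³P]ATP.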

[13] = biological target: Tyrosine-protein kinase JAK3 (Homo sapiens) (UniProt P52333); test: Inhibition of JAK3 (unknown origin) using [gamma-33P]ATP assessed as residual activity at 3 uM; outline: as §3
[14] = test system: Tyrosine-protein kinase ABL1 (Homo sapiens), P00519 [M351T]; test: Inhibition of ABL1 M351T mutant (unknown origin) using [gamma-33P]ATP assessed as residual activity at 3 uM; outline: as §2
[15] = biological target: BDNF/NT-3 growth factors receptor (Homo sapiens) (UniProt Q16620); test: Inhibition of TRKB (unknown origin) using [gamma-33P]ATP assessed as residual activity at 3 uM
[16] = biological target: Tyrosine-protein kinase Tec (Homo sapiens) (UniProt P42680); test: Inhibition of TEC (unknown origin) using [gamma-33P]ATP assessed as residual activity at 3 uM
[17] = biological target: Serine/threonine-protein kinase Sgk2 (Homo sapiens) (UniProt Q9HBY8); test: Inhibition of SGK2 (unknown origin) using [gamma-33P]ATP assessed as residual activity at 3 uM
[18] = biological target: Rho-associated protein kinase 1 (Homo sapiens) (UniProt Q13464); test: Inhibition of ROCK1 (unknown origin) using [gamma-33P]ATP assessed as residual activity at 3 uM
[19] = biological target: Rhodopsin kinase GRK7 (Homo sapiens) (UniProt Q8WTQ7); test: Inhibition of GRK7 (unknown origin) using [gamma-33P]ATP assessed as residual activity at 3 uM; outline: as §3
[20] = biological target: G protein-coupled receptor kinase 4 (Homo sapiens) (UniProt P32298); test: Inhibition of GRK4 (unknown origin) using [gamma-33P]ATP assessed as residual activity at 3 uM; outline: as §3
[21] = biological target: G protein-coupled receptor kinase 3 (Homo sapiens) (UniProt P35626); test: Inhibition of GRK3 (unknown origin) using [gamma-33P]ATP assessed as residual activity at 3 uM; outline: as §3
[22] = biological target: Tyrosine-protein kinase Fyn (Homo sapiens, UniProt P06241); test: Inhibition of FYN (unknown origin) using [gamma-33P]ATP assessed as residual activity at 3 uM
[23] = biological target: Macrophage colony-stimulating factor 1 receptor (Homo sapiens) (UniProt P07333); test: Inhibition of FMS (unknown origin) using [gamma-33P]ATP assessed as residual activity at 3 uM; outline: as §3
[24] = biological target: Vascular endothelial growth factor receptor 3 (Homo sapiens) (UniProt P35916); test: Inhibition of FLT4 (unknown origin) using [gamma-33P]ATP assessed as residual activity at 3 uM; outline: as §3
[25] = biological target: Fibroblast growth factor receptor 2 (Homo sapiens) (UniProt P21802); test: Inhibition of FGFR2 (unknown origin) using [gamma-33P]ATP assessed as residual activity at 3 uM
Outline: (§4)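 Reaction Biology HotSpot radiometric profiling panel of 288 kinases (261 wild-type, 27 mutant). Kinase activity was read out by incorporation of [γ-33P]ATP.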

[26] = biological target: Ephrin type-A receptor 5 (Homo sapiens) (UniProt P54756); test: Inhibition of EPHA5 (unknown origin) using [gamma-33P]ATP assessed as residual activity at 3 uM; outline: as §4
[27] = biological target: cAMP-dependent protein kinase catalytic subunit PRKX (Homo sapiens) (UniProt P51817); test: Inhibition of PRKX (unknown origin) using [gamma-33P]ATP assessed as residual activity at 3 uM
[28] = biological target: Serine/threonine-protein kinase PLK2 (Homo sapiens) (UniProt Q9NYY3); test: Inhibition of PLK2 (unknown origin) using [gamma-33P]ATP assessed as residual activity at 3 uM
[29] = biological target: Protein kinase C theta type (Homo sapiens) (UniProt Q04759); test: Inhibition of PKCtheta (unknown origin) using [gamma-33P]ATP assessed as residual activity at 3 uM
[30] = biological target: Protein kinase C zeta type (Homo sapiens) (UniProt Q05513); test: Inhibition of PKCzeta (unknown origin) using [gamma-33P]ATP assessed as residual activity at 3 uM
[31] = biological target: Ephrin type-A receptor 1 (Homo sapiens) (UniProt P21709); test: Inhibition of EPHA1 (unknown origin) using [gamma-33P]ATP assessed as residual activity at 3 uM; outline: as §4
Chain of Ephrin type-A receptor 1 (Homo sapiens) (P21709 whole entry): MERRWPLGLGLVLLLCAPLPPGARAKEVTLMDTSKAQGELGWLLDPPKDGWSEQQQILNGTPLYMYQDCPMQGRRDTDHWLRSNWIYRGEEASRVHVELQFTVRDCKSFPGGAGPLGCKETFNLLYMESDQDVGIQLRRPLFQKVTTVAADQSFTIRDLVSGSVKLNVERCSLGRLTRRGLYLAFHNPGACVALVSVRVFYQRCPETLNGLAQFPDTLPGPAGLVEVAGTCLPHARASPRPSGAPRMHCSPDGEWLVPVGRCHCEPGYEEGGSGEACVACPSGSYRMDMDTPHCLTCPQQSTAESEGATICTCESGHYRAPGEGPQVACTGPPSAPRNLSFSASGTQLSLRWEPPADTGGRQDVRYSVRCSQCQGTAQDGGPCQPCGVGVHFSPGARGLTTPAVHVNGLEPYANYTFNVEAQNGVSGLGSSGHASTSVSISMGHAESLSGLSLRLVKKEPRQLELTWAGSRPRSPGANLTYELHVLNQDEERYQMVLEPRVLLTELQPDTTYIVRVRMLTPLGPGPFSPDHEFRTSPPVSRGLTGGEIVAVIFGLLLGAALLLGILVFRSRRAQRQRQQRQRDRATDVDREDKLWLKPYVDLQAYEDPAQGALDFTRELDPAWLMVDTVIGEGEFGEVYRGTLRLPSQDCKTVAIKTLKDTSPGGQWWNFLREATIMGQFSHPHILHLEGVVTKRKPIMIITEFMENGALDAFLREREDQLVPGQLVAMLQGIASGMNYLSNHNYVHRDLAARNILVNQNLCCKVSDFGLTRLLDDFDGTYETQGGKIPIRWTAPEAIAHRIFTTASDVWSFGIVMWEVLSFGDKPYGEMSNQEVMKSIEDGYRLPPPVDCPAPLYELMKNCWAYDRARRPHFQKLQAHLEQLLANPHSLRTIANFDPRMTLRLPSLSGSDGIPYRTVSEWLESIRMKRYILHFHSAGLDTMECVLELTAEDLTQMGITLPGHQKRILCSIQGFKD

Chain of Macrophage colony-stimulating factor 1 receptor (Homo sapiens) (P07333 whole entry): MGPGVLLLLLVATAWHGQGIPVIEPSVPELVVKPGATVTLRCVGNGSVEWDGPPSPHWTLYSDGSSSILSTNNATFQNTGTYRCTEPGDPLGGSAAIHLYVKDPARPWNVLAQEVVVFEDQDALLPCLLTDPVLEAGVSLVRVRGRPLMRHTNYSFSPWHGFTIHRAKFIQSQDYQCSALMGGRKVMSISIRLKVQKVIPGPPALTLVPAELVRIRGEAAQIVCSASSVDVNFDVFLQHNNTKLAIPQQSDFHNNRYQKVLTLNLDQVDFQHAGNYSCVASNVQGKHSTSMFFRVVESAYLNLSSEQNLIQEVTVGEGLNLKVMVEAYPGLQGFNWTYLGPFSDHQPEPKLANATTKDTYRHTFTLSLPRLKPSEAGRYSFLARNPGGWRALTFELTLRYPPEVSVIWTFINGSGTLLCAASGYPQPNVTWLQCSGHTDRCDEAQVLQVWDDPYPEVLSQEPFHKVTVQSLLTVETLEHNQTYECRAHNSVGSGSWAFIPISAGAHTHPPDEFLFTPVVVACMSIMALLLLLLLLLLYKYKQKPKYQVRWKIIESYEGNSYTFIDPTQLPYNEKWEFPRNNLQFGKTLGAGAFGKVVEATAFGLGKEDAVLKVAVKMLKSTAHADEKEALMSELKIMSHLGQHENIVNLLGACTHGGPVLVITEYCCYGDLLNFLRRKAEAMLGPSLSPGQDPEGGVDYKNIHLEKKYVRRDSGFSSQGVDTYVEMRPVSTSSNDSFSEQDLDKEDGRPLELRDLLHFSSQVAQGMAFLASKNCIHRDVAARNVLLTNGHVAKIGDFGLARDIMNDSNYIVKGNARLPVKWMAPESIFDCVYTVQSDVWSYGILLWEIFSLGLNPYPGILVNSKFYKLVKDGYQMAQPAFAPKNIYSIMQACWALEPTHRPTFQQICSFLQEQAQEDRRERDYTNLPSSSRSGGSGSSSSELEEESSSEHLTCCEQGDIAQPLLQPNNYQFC
Chain of Fibroblast growth factor receptor 2 (Homo sapiens) (P21802 whole entry, looked up): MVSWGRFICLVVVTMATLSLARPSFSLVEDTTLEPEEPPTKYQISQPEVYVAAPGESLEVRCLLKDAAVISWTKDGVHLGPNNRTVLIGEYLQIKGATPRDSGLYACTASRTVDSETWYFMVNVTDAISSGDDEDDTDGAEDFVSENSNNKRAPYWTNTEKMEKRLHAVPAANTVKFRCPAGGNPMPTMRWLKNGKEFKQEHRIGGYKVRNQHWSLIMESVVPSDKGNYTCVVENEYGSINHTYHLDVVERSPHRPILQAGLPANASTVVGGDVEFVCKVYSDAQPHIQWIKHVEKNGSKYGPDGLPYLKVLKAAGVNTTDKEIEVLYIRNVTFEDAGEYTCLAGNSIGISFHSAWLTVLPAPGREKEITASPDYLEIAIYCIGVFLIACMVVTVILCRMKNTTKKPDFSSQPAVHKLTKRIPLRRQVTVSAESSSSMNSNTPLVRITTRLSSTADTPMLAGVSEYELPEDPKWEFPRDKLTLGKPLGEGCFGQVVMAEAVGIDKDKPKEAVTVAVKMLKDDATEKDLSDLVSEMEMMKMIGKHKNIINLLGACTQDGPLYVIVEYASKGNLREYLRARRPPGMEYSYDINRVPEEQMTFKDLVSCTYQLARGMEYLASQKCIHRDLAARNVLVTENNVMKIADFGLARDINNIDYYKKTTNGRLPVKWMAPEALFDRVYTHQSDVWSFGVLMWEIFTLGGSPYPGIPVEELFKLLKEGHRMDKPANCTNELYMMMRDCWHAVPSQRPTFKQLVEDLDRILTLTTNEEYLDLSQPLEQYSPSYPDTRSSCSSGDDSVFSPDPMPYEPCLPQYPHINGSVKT
Chain of Tyrosine-protein kinase BTK (Homo sapiens) (Q06187 whole entry): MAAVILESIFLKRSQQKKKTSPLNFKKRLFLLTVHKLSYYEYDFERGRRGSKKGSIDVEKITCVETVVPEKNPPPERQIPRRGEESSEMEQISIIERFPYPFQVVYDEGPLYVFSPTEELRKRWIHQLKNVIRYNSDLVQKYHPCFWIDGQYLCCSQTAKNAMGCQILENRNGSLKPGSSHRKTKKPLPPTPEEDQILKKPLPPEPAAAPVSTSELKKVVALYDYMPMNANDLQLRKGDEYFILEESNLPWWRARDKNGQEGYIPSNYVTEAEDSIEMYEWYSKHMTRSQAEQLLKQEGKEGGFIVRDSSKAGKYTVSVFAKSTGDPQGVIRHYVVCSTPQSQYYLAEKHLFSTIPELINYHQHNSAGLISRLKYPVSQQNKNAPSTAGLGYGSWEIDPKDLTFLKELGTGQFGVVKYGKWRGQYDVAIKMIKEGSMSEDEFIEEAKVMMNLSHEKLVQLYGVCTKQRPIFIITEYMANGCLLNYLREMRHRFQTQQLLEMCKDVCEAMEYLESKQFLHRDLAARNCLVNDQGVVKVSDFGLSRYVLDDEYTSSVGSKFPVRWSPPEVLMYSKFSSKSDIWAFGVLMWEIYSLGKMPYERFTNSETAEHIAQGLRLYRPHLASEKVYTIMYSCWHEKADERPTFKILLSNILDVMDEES
Chain of Rho-associated protein kinase 1 (Homo sapiens) (Q13464 2-1354 limits assumed): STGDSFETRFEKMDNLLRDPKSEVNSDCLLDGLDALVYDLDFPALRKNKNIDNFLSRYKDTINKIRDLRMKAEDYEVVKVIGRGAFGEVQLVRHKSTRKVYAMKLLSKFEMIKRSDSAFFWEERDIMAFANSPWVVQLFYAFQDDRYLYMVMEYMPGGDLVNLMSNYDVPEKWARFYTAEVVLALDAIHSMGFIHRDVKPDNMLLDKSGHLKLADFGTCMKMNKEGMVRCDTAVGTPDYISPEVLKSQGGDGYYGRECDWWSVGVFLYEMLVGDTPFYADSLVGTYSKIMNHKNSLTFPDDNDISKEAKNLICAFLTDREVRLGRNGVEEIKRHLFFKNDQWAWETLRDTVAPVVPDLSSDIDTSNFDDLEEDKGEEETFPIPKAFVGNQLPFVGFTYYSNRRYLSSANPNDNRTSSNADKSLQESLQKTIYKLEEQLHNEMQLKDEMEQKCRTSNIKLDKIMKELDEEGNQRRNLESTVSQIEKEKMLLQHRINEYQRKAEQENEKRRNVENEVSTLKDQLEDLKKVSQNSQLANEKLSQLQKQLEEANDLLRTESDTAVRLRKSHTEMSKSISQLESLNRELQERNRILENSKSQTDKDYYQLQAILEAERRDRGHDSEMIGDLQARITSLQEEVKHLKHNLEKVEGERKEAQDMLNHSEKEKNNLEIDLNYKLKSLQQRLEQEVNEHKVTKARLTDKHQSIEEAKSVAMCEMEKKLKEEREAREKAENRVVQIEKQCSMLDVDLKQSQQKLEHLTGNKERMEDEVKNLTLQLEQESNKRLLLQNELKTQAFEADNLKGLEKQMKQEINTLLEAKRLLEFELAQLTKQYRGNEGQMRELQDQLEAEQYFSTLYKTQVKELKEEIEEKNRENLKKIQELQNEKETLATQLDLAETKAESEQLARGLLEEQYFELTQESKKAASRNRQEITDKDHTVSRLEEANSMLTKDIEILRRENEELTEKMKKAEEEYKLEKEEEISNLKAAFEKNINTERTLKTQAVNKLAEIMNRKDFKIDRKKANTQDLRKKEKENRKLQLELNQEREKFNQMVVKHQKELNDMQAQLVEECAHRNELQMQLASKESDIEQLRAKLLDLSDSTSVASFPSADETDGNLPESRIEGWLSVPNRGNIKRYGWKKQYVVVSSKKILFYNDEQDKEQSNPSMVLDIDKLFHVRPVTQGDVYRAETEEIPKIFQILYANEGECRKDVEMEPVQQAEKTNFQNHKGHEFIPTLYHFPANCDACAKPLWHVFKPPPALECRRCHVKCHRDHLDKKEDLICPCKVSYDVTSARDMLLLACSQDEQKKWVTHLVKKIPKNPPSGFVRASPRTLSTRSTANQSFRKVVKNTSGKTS

- Activity [1]: 95%
- Activity [2]: 89%
- Activity [3]: 94%
- Activity [4]: 89%
- Activity [5]: 91%
- Activity [6]: 97%
- Activity [7]: 102%
- Activity [8]: 96%
- Activity [9]: 95%
- Activity [10]: 95%
- Activity [11]: 86%
- Activity [12]: 87%
- Activity [13]: 94%
- Activity [14]: 66%
- Activity [15]: 101%
- Activity [16]: 102%
- Activity [17]: 91%
- Activity [18]: 94%
- Activity [19]: 85%
- Activity [20]: 94%
- Activity [21]: 93%
- Activity [22]: 39%
- Activity [23]: 96%
- Activity [24]: 80%
- Activity [25]: 87%
- Activity [26]: 90%
- Activity [27]: 93%
- Activity [28]: 95%
- Activity [29]: 98%
- Activity [30]: 98%
- Activity [31]: 95%
Structure (SMILES): CCc1ccc(-c2ccc3c(c2)-c2[nH]ncc2S(=O)(=O)N3C)cc1
